Bioassay records (PubChem)
This is a sample that favours compounds with a hit; in the whole collection about 1.8% have one here.
ABHD4 inh: inhibitors of mouse ABHD4; inhibition, % at 8.92 µM; 370,000 tested, 0.54% active; Q8VD66; AID 720543; purified mABHD4, FP-Rh probe fluorescence polarization;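 active = inhibition exceeding the mean over every tested compound plus 3 SD, cut at about 30% in these data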;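 note: 0% = plate median of compound wells and 100% = S159A mutant with DMSO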
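system = mouse ABHD4 enzyme, wild type | medium = HEPES pH 7.0, NaCl, Pluronic buffer | also added = FP-Rh probe | incubation = Enzyme–compound pre-incubation 45 min, then probe 60 min, both 25 °C | technique = fluorescence polarization, excitation 525 nm, emission 598 nm, BODIPY TMR filters | controls = S159A mutant high control, sample median low control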
ARNT TACC3 PPI: ARNT/TACC3 interaction disruption. Q9Y6A5. AlphaScreen His-ARNT PAS-B/GST-TACC3 binding, luminescence; TACC3 fragment carries E629A point mutation. inhibition, % at 9.99 µM. 390,000 tested, 0.66% active. AID 623870;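 active = mean inhibition of replicates at least 50% and at least half of replicates each reaching 50%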;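 note: 0% = complete ARNT plus TACC3 wells and 100% = ARNT alone without TACC3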
HTRA1 inh: HTRA1 (human) protease inhibition. Q92743. recombinant HTRA1, FP-rhodamine activity-based probe, fluorescence polarization. inhibition, % at 5.96 µM. 340,000 tested, 0.5% active; in the data active = inhibition above about 36%;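 note: 0% = enzyme with DMSO and 100% = wells lacking enzyme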
SIAE primary: inhibitors of human sialic acid acetylesterase SIAE; SIAE FP-Rh probe binding, fluorescence polarization; inhibition, % at 9.66 µM; 370,000 tested, 0.69% active;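 active = inhibition above a cutoff: mean of compounds within the control limits plus 3 SD of those, cut at about 17% in these data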;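 note: 0% = plate median of compound wells and 100% = probe without SIAE protein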
Target sequence (Q9HAT2 whole entry, looked up): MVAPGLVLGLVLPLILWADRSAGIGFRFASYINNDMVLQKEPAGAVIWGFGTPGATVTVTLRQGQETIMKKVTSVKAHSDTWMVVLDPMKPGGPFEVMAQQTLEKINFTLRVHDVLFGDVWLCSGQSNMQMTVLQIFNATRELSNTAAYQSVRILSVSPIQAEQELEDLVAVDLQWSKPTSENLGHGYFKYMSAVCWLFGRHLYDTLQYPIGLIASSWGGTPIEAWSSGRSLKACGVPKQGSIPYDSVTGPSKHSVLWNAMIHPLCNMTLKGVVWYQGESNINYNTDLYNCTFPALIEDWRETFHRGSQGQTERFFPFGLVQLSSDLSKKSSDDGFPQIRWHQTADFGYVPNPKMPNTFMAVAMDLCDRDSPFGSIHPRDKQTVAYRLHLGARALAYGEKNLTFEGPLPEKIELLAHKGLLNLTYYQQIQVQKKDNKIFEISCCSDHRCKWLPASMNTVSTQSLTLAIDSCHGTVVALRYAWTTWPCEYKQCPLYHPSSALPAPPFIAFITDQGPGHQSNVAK
TCR-CD3 inh: human TCR-CD3 binding inhibition; inhibition, % at 9.4 µM; 360,000 tested, 0.37% active; TAMRA-labeled TCR probe fluorescence, biochemical; in the data active = inhibition above about 19%;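 note: recombinant mutant TCR 2C K166C tagged with TAMRA read by polarization; 0% = receptor in buffer alone and 100% = receptor with positive control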
ABHD4 confirm: ABHD4 (mouse) inhibition, FP confirmation; purified mABHD4, FP-Rh probe fluorescence polarization; 1,800 tested, 55% active; shares compounds with ABHD4 inh; inhibition, % at 8.92 µM;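 active = mean inhibition across replicates above the hit cutoff set in the primary screen, cut at about 30% in these data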;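 note: 0% = wild-type ABHD4 with DMSO and 100% = catalytically dead S159A mutant with DMSO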
The depositor's hits bear a star; i = inactive; . = no result shown.

SMILES | ABHD4 inh | ARNT TACC3 PPI | HTRA1 inh | SIAE primary | TCR-CD3 inh | ABHD4 confirm
COc1cc(C2c3c(oc4ccccc4c3=O)C(=O)N2Cc2ccco2)ccc1O (configuration not stated) | 4.0 | -1.8 | -1.0 | 4.7 | 4.2 | .
c1ccc(-c2csc(Nc3ccc4c(c3)OCO4)n2)cc1 | 31.4* | . | . | 9.6 | 1.4 | 26.8
COc1ccc(S(=O)(=O)N2CCC(NC(=O)c3ccccc3)CC2)cc1 | 39.3* | 4.2 | 3.3 | 6.8 | -5.9 | -6.7
O=C(O)c1cc(N/N=C/c2c[nH]c3ccccc23)ccc1Cl | 32.0* | 4.8 | 0.7 | 8.2 | -6.1 | 28.2
CO[C@H]1CN(C)C(=O)c2ccc(NC(=O)Cc3ccccc3)cc2OC[C@@H](C)N(CC2CC2)C[C@H]1C | . | -4.6 | . | . | . | .
Cc1[nH]n(-c2ncc(-c3ccccc3)s2)c(=O)c1C(c1ccc(Cl)cc1)C(C#N)C#N (configuration not stated) | 48.9* | 3.6 | 12.3 | 14.5 | -13.0 | 51.6*
Cc1cc2c(=Cc3ccc(N(C)C)cc3)c3ccccc3n2[n+]1C | -101.4 | 33.0 | -20.0 | -74.1 | -30.1 | .
C[C@@H]1Cc2c(O)c(O)cc(O)c2C(=O)O1 | . | 6.8 | 10.9 | . | . | .
CCCNC(=O)C[C@@H]1CC[C@H]2[C@@H](COc3ccc(NC(=O)Nc4ccccc4F)cc3C(=O)N2C)O1 | . | -3.7 | . | . | . | .
Cc1ccc(-n2nc(C)c3c2OC(N)=C(C#N)C3c2ccco2)cc1 (configuration not stated) | 41.0* | 3.0 | 8.2 | 14.0 | -2.4 | 20.3
COc1ccccc1N1C(=O)C2C(c3ccc(F)cc3)NN(C(=O)c3ccc(C)cc3)C2C1=O (configuration not stated) | 33.7* | -2.7 | 0.7 | 0.6 | -4.1 | 24.1
COc1ccc(S(=O)(=O)N[C@@H]2C=C[C@H](CC(=O)N3CCc4ccccc4C3)O[C@H]2CO)cc1 | . | -0.4 | . | . | . | .
Cc1ccc(NS(=O)(=O)c2ccc3c(c2)NC(=O)CCS3)c(Cl)c1 | 12.3 | -7.8 | -5.7 | 1.4 | 0.7 | .
Clc1ccccc1CN1CCC(Cc2ccccc2)CC1 | 0.7 | -3.2 | 1.1 | 2.7 | 8.9 | .
Nc1ccc(O)cc1C(=O)OCC(=O)c1ccc(C2CCCCC2)cc1 | 53.5* | 8.4 | 29.0 | 13.4 | 2.9 | 38.5*
CN(C(=S)NC(=O)C1CC1)c1ccc(O)cc1 | 30.2* | 6.7 | 6.4 | 2.9 | -0.3 | -2.4
CN(C)c1ccc2nc3ccc(=[N+](C)C)cc-3sc2c1 | 31.1* | . | 17.0 | 7.2 | 7.1 | 14.1
Cn1ccc2c(/C=C/c3ccc(F)cc3)cc3c(c21)C1CCC3C1 (configuration not stated) | 45.1* | . | . | 5.6 | -1.1 | 38.0*
CN1C[C@@H]2[C@H](c3ccccc31)[C@@H](CO)N2C(=O)C1CCCCC1 | . | -2.7 | . | . | . | .
CC1CCC/C(=N/Nc2nc3ccccc3s2)C1 (configuration not stated) | 37.9* | 9.1 | 12.7 | 10.7 | 3.5 | 5.9
C[C@H](CO)N1C[C@H](C)[C@H](CN(C)CC2CCCCC2)Oc2c(NC(=O)C3CCCCC3)cccc2C1=O | . | -10.4 | . | . | . | .
CC(C)NC(=O)Nc1ccc2c(c1)CC(=O)N([C@H](C)CO)C[C@@H](C)[C@H](CN(C)C(=O)Nc1ccccc1)O2 | . | -0.1 | . | . | . | .
O=C1C(c2ccccc2)CN1Cc1ccccc1 (configuration not stated) | 2.8 | . | . | -2.0 | -0.3 | .
CC(=O)OCCCNc1cc(SCc2ccco2)c2nonc2c1[N+](=O)[O-] | 48.8* | 19.0 | 7.7 | 12.8 | 13.0 | 10.7
CCOC(=O)N1CCN(Cc2nc(N)nc(Nc3ccc(OC)cc3)n2)CC1 | -6.9 | 15.0 | 9.2 | 3.4 | 2.4 | .
SMILES | ABHD4 inh | ARNT TACC3 PPI | HTRA1 inh | SIAE primary | TCR-CD3 inh | ABHD4 confirm
CC(C)NC(=O)N[C@H]1CC[C@H](CC(=O)O)O[C@H]1CO | . | 16.6 | . | . | . | .
Cc1ccc(S(=O)(=O)N(C)C[C@H]2Oc3c(NC(=O)Nc4ccc(F)cc4)cccc3C(=O)N([C@@H](C)CO)C[C@H]2C)cc1 | . | -4.5 | . | . | . | .
COc1ccc(CN(C(=O)Cc2c[nH]c3ccccc23)C(C(=O)NC2CCCCC2)c2ccc(C)o2)cc1 (configuration not stated) | -11.4 | -2.5 | -37.8 | -0.7 | 4.1 | .
O=C1C=C(c2ccccc2)C(=O)N1Nc1ccccc1 | 30.8* | . | -0.3 | 1.4 | 2.0 | 23.7
COc1ccc2ccccc2c1/C=N/Nc1cccc(C(=O)O)c1 | 37.4* | 2.6 | 5.7 | 14.9 | 13.6 | 32.5*
O=C(CSC1=NNC(c2ccccn2)S1)Nc1cccc(Cl)c1 (configuration not stated) | 35.9* | 11.6 | . | -1.2 | -12.0 | -9.5
Cc1ccccc1NC(=O)Cc1nc(COC(=O)c2cc([N+](=O)[O-])ccc2NCCO)cs1 | 39.5* | 4.2 | -16.6 | -6.3 | -10.3 | 18.5
Oc1ccc(-c2ccccc2F)c2cccnc12 | 12.7 | . | . | 10.2 | . | .
CCOc1ccc(/C=N/NC(=O)c2cc3c(OC)cccc3[nH]2)cc1 | 0.1 | -3.1 | -4.1 | -8.8 | 1.6 | .
CCN(CC(=O)Nc1ccc2c(c1)OCCO2)CC(=O)Nc1ccccc1C(F)(F)F | 31.6* | -22.8 | 3.4 | 5.0 | -1.8 | 7.0
OCCOCCN1CCN(C2=Nc3ccccc3Sc3ccccc32)CC1 | -3.9 | i | 4.1 | -4.1 | -6.4 | .
CCCC(=O)Nc1ccc2c(c1)C(=O)N(C)C[C@@H](OC)[C@@H](C)CN(C(=O)c1cnccn1)[C@@H](C)CO2 | . | -8.1 | . | . | . | .
CCCN1C[C@H](C)[C@H](OC)CN(C)C(=O)c2ccc(NC(=O)c3ccc(F)cc3)cc2OC[C@@H]1C | . | -4.5 | . | . | . | .
Cn1c(CNc2ccc(O)cc2)nc2ccccc21 | 57.5* | 17.5 | 5.2 | 8.3 | 10.3 | -0.4
CCNC(=O)[C@@H]1[C@@H](CO)[C@@H]2Cn3c(ccc(-c4ccccc4)c3=O)[C@H]1N2Cc1ccccc1 | . | -16.4 | . | . | . | .
